High-throughput results: PubChem BioAssay, several laboratories
b-catenin transl = beta-catenin nuclear translocation modulation; hit rate 0.3% among 190,000; HeLa beta-catenin nuclear translocation, immunofluorescence imaging; nuclear translocation activity, % at 5 µM;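 active means nuclear translocation activity above 50% at 5 µM, with a well cell count of 50 or more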;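 further: per-cell ratio of nuclear to cytoplasmic median beta-catenin stain intensity; plate controls were DMSO negative control for no effect and GSK-3 inhibitor IX positive control for full effect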
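System: Human HeLa cells, endogenous beta-catenin | Compound dosing: 5 µM primary, 0.02–20 µM confirmation | Timing: 24 h compound exposure at 37°C, 5% CO2 | Measured by: Fluorescence imaging of beta-catenin antibody stain plus DAPI | Read-out basis: % activation of per-cell nuclear versus cytoplasmic median beta-catenin signal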
STAT1 blocker = reduces IFN-gamma driven STAT1 reporter signal; NIH 3T3 STAT1-luciferase reporter, luminescence; inhibition, % at 5.5 µM; hit rate 0.35% among 200,000;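 active means inhibition above a set limit, the mean inhibition across all tested compounds plus 3 SD, cut at about 34% in these data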;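 further: 0% = IFN-gamma with DMSO and 100% = IFN-gamma with 300 µM nifuroxazide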
MT stabilize HCS = stabilizes microtubules in HeLa cells | % tubulin-high responders, % at 10 µM | AID 2205 | HeLa tubulin immunostaining HCS, 24 h; share of cells brighter than vehicle mean+2SD | hit rate 0.83% among 200,000;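 active means plate Z-score above 3 for both tubulin-high and condensed-nucleus cell shares, with cell loss under 80%, at 10 µM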;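 further: anti alpha tubulin signal scored within the nucleus-defined area of each cell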
STAT3 act = STAT3 signaling activation | AID 871 | hit rate 0.91% among 190,000 | activation (% of control), % at 5.6 µM | U3A cells, IL-6 STAT3-luciferase reporter, luminescence; 100% = signal with IL-6 EC80 alone;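 active means activation above the screen-wide mean of compound activation plus 3 SD, cut at about 130% in these data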;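 further: 0% = background luminescence of wells with medium and substrate only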
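Material: human STAT1-deficient U3A cells with stable STAT3-luciferase reporter / Probe or stimulus: IL-6 stimulus at 33 ng/mL final / Schedule: 1 h compound pre-exposure, 6 h IL-6 stimulation, 37 °C / Technique: luminescence / Read-out basis: percent of IL-6-only median luminescence / Control set: IL-6-only high control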
STAT3 inh = STAT3 signaling inhibition. U3A cells, IL-6 STAT3-luciferase reporter, luminescence; host cell line lacks STAT1. inhibition, % at 5.5 µM. hit rate 0.89% among 190,000;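 active means inhibition above the mean inhibition across all screened compounds plus 3 SD, cut at about 44% in these data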;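 further: 0% = DMSO only wells and 100% = 100 µM nifuroxazide control wells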
Numbers without * were called inactive. Only some compounds are listed: those with a hit (about 2.4% of all), similar ones and a draw of the others.

`CCOc1ccc(N(CC(=O)Nc2ccccc2C)S(=O)(=O)c2c(C)noc2C)cc1` gave b-catenin transl 68*, STAT1 blocker 3, MT stabilize HCS 15*, STAT3 act 99 and STAT3 inh 9.
Screening CCOc1ccc(NS(=O)(=O)c2ccc(OCC)c3ncccc23)cc1 returned b-catenin transl -1, STAT1 blocker 6, MT stabilize HCS 44*, STAT3 act 100 and STAT3 inh 2.
Screening CCc1nnc(NC(=O)CSc2nnc(Cc3ccccc3)n2-c2ccccc2)s1 returned b-catenin transl -5, STAT1 blocker -4, MT stabilize HCS 6, STAT3 act 103 and STAT3 inh 0.
For Cc1cc(NC(=O)CSc2nc(-c3ccco3)cc(C(F)(F)F)n2)n(-c2ccccc2)n1 the results were b-catenin transl 12, STAT1 blocker 8, MT stabilize HCS 44*, STAT3 act 109 and STAT3 inh -8.
Cc1cc(C)cc(N2CC(O)=C(c3nc4ccccc4c(=O)[nH]3)C2=N)c1 was read as b-catenin transl 7, STAT1 blocker -9, MT stabilize HCS 5, STAT3 act 84 and STAT3 inh 20.
Screening O=C(NCCN1C(=O)S/C(=C\c2ccc(OC(F)F)cc2)C1=O)c1cnccn1 returned b-catenin transl 68*, STAT1 blocker 3, MT stabilize HCS 34*, STAT3 act 93 and STAT3 inh 6.
`O=C(N=Nc1c(O)[nH]c2ccc(Br)cc12)c1ccccc1-n1cccc1` gave b-catenin transl 154*, STAT1 blocker -3, MT stabilize HCS 10, STAT3 act 94 and STAT3 inh 12.
Screening O=C(CN1C(=O)COc2ccc(S(=O)(=O)N3CCCC3)cc21)NC1CCCCCCC1 returned b-catenin transl 0, STAT1 blocker -3, MT stabilize HCS 2, STAT3 act 108 and STAT3 inh -14.
`CC(=O)Oc1ccc(-c2ccc(C(=O)Nc3cccc(S(=O)(=O)N4CCOCC4)c3)cc2)cc1` gave b-catenin transl 0, STAT1 blocker 20, MT stabilize HCS 10, STAT3 act 73 and STAT3 inh 34.
`COc1ccccc1N1CCN(c2cc(=O)n(Cc3ccc(F)cc3)c(=O)[nH]2)CC1` gave b-catenin transl 1, STAT1 blocker -4, MT stabilize HCS 22*, STAT3 act 87 and STAT3 inh 21.
`CN=C1NN=C(c2cc(C)n(-c3c(C)n(C)n(-c4ccccc4)c3=O)c2C)CS1` gave STAT1 blocker 0, MT stabilize HCS 3, STAT3 act 103 and STAT3 inh -3.
COc1cc(/C=C/c2nc3ccccc3s2)cc(OC)c1O was read as b-catenin transl 2, STAT1 blocker -15, MT stabilize HCS 4, STAT3 act 91 and STAT3 inh 19.
N/C(=N\OC(=O)c1ccccc1Cl)c1ccccn1 was read as STAT1 blocker 78*, MT stabilize HCS 2, STAT3 act 46 and STAT3 inh 69*.
Clc1ccc(C2=Nn3c(nnc3-c3n[nH]c4c3CCC4)SC2)cc1 was read as b-catenin transl 4, STAT1 blocker 23, MT stabilize HCS 32*, STAT3 act 80 and STAT3 inh 26.
Screening Cc1cc(C(=O)NC(C)Cc2ccccc2)cc(C)c1[N+](=O)[O-] (stereo unspecified) returned b-catenin transl 0, STAT1 blocker 1, MT stabilize HCS 1, STAT3 act 84 and STAT3 inh 21.
CCOc1cc(C)c(C(C)C)cc1S(=O)(=O)n1cnc(C)c1 was read as b-catenin transl 0, STAT1 blocker 14, MT stabilize HCS 18*, STAT3 act 98 and STAT3 inh 10.
Screening O=C(O)c1cn(Cc2ccccn2)c(=O)c2ccccc12 returned b-catenin transl 1, STAT1 blocker -10, MT stabilize HCS 6, STAT3 act 107 and STAT3 inh -6.
O=C(Nc1ccccn1)c1cc2ccccc2o1 was read as b-catenin transl -4, STAT1 blocker 53*, MT stabilize HCS 3, STAT3 act 26 and STAT3 inh 89*.
`CCOC(=O)N1CCN(C(=O)c2cn(C)c3ccc(S(=O)(=O)N4CCC(C)CC4)cc3c2=O)CC1` gave b-catenin transl -2, STAT1 blocker 2, MT stabilize HCS 4, STAT3 act 100 and STAT3 inh 8.
`Cc1ccc(Nc2nc(-c3ccc(S(=O)(=O)N4CCCC4)cc3)cs2)cc1C` gave b-catenin transl 2, STAT1 blocker 9, MT stabilize HCS 4, STAT3 act 90 and STAT3 inh 18.
Screening Cc1nn(-c2ccccc2)c(-c2ccccc2[N+](=O)[O-])c1C(=O)O returned b-catenin transl -1.
